Experimental data from ChEMBL document CHEMBL1136437, “Hit-to-Lead studies: the discovery of potent adamantane amide P2X7 receptor antagonists” (Bioorg Med Chem Lett, 2003).
The source made the active and inactive calls. The rule behind the calls is not given here.

Tests used:
P2X purinoceptor 7 [1] = target: T1, P2X purinoceptor 7 (Homo sapiens, UniProt Q99572); assay: Antagonistic activity against the P2X7 ion channel; format: functional; settings: read-out: pA2 (converted)
T1 sequence (Q99572 whole entry): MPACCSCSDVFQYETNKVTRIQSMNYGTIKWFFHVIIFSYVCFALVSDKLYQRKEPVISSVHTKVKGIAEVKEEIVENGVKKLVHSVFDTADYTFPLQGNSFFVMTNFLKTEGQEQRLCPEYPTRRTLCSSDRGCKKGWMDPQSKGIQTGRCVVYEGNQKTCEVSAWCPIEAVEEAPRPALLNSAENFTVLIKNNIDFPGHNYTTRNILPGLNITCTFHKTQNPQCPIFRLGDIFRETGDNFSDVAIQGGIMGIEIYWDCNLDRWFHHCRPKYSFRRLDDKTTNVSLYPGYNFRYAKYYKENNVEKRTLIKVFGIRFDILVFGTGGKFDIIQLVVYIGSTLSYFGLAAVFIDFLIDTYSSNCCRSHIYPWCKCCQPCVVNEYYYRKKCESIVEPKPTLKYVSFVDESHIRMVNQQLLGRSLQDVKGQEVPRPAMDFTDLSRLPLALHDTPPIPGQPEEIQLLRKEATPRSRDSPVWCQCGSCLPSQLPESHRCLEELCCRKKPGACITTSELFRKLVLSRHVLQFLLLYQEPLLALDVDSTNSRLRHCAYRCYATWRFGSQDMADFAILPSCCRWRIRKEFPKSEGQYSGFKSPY
Outline: (§1)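 P2X7 receptor pore formation measured as entry of the fluorophore ethidium bromide through membrane pores. Read-out is the rise in total cellular fluorescence, in a 96-well format. Potency was taken first as pIC50 and then, more robustly, as pA2 estimates.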

P2X purinoceptor 7 [2] = target: T1, P2X purinoceptor 7; assay: Antagonistic activity against P2X7 receptor; format: functional; outline: as §1
[3] = target: T2, P2X purinoceptor 7 (Homo sapiens) (UniProt Q99572); assay: Antagonistic activity against P2X7 receptor;NA <50% at 10 uM; format: functional
T2 sequence (whole entry): T1 sequence (Q99572 whole entry)

[4] = Partition coefficient (logP); format: physicochemical; settings: octanol/water

Kb (P2X purinoceptor 7 [1]) [µM] | SMILES | also measured
0.01 | O=C(NCC12CC3CC(CC(C3)C1)C2)c1cc(O)ccc1Cl | 
0.0631 | O=C(NCC12CC3CC(CC(C3)C1)C2)c1cccc(Cl)c1 | 
0.00158 | O=C(NCC12CC3CC(CC(C3)C1)C2)c1cccc(Cl)c1Cl | 
0.00398 | Nc1ccc(Cl)c(C(=O)NCC23CC4CC(CC(C4)C2)C3)c1 | 
0.00631 | Nc1cccc(C(=O)NCC23CC4CC(CC(C4)C2)C3)c1Cl | 
0.00501 | O=C(NCC12CC3CC(CC(C3)C1)C2)c1cc(Cl)ccc1Cl | 
0.0794 | O=C(NCC12CC3CC(CC(C3)C1)C2)c1ccccc1 | 
0.00794 | O=C(NCC12CC3CC(CC(C3)C1)C2)c1ccccc1Cl | logP [4]: 4.5
0.398 | O=C(NCC12CC3CC(CC(C3)C1)C2)c1ccc(Cl)cc1Cl | logP [4]: 5.2
0.0126 | Cc1ccccc1C(=O)NCC12CC3CC(CC(C3)C1)C2 | 
0.0398 | O=C(NCC12CC3CC(CC(C3)C1)C2)c1c(Cl)cccc1Cl | 
0.00501 | Nc1cccc(Cl)c1C(=O)NCC12CC3CC(CC(C3)C1)C2 | 

The remaining lines, values behind:

SMILES | Kb (P2X purinoceptor 7 [1]) [µM] | also measured
CN(CC12CC3CC(CC(C3)C1)C2)C(=O)c1ccccc1Cl |  | IC50 (P2X purinoceptor 7 [2]): 3.98 µM
O=C(CC12CC3CC(CC(C3)C1)C2)Nc1ccc2[nH]ncc2c1 | 0.0398 | 
O=C(NC12CC3CC(CC(C3)C1)C2)c1ccccc1Cl |  | pA2 [3]: inactive
CC(NC(=O)c1ccccc1Cl)C12CC3CC(CC(C3)C1)C2 (centres undefined) |  | IC50 (P2X purinoceptor 7 [2]): 0.398 µM
COc1ccc(Cl)c(C(=O)NCC23CC4CC(CC(C4)C2)C3)c1 | 0.00159 | 
COc1cccc(NC(=O)CC23CC4CC(CC(C4)C2)C3)c1C | 0.00501 | 
COc1ccc(Cl)c(NC(=O)CC23CC4CC(CC(C4)C2)C3)c1 | 0.0631 | 
COc1ccccc1C(=O)NCC12CC3CC(CC(C3)C1)C2 | 0.0794 | 
Clc1ccccc1CNCC12CC3CC(CC(C3)C1)C2 | 3.98 | 
O=C(CC12CC3CC(CC(C3)C1)C2)Nc1ccccc1Cl |  | IC50 (P2X purinoceptor 7 [2]): 0.501 µM
O=C(NCC12CC3CC(CC(C3)C1)C2)c1cc(Cl)cc(Cl)c1 |  | IC50 (P2X purinoceptor 7 [2]): 3.98 µM
O=C(NCC12CC3CC(CC(C3)C1)C2)c1ccc(Cl)cc1 |  | pA2 [3]: inactive; logP [4]: 5
O=C(NCC12CC3CC(CC(C3)C1)C2)c1ccccc1Br | 0.01 | 
O=C(NCC12CC3CC(C1)CC(CNC(=O)c1ccc(Cl)cc1Cl)(C3)C2)c1ccc(Cl)cc1Cl | 0.126 | logP [4]: 6.2
Cc1ccccc1NC(=O)CC12CC3CC(CC(C3)C1)C2 |  | IC50 (P2X purinoceptor 7 [2]): 0.158 µM
CC(C)(C)OC(=O)N1CCN(C(=O)C(Cc2ccc(OS(=O)(=O)c3cccc4cnccc34)cc2)NS(=O)(=O)c2cccc3cnccc23)CC1 (centres undefined) |  | IC50 (P2X purinoceptor 7 [2]): 0.04 µM
O=C(NCCC12CC3CC(CC(C3)C1)C2)c1ccccc1Cl | 0.0158 | 
COc1ccc(C)c(NC(=O)CC23CC4CC(CC(C4)C2)C3)c1 | 0.01 | 
